Shown is part of a subset that was picked to be rich in hits.
VLA-4 inh – inhibition in a human VLA-4 binding assay; VLA-4 expressing cells, ligand binding flow cytometry; inhibition, % (about 7 µM as worked out from the volumes in the protocol); P13612; 0.2% of 330,000 active; in the data active = inhibition above about 50%
UPR CHOP act – apoptotic UPR (CHOP) activation. 0.34% of 330,000 active. AID 449763. CHO-CHOP luciferase reporter, luminescence; percent of tunicamycin response over DMSO baseline. activation, % at 10 µM;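 active = at 10 µM dose, activation of 40% or more, normalized to positive control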
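assay system = CHO CHOP reporter cells | amount = 500 CHO-CHOP cells per well | buffer or medium = F12 with 10% FBS | incubation = 16-18 h cell attachment, then 6 h compound exposure, 37 °C | detection = luminescence read with Steady-Glo | read-out = percent activation relative to tunicamycin control | controls = tunicamycin high control, DMSO low control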
B2AR ag – human beta-2 adrenergic receptor agonism by FAP; P07550; Am2.2-beta2AR cells, FAP receptor internalization, flow cytometry; response, % (concentration not given with the values); 0.43% of 340,000 active;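 active = response above a set limit, near 3 SD of response in nonfluorescent compounds, cut at about 42% in these data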
Target sequence (P07550 whole entry, looked up): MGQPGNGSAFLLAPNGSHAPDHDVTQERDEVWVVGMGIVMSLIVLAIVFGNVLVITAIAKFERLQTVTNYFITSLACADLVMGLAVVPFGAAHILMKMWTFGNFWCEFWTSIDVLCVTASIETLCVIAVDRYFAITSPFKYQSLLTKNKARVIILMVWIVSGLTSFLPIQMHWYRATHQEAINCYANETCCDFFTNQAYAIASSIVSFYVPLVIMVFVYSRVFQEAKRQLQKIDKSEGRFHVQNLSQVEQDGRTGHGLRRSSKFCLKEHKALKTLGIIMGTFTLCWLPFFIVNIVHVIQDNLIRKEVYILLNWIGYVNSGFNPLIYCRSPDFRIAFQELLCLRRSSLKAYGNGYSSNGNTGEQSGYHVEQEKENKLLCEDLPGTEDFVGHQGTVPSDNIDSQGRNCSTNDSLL
UPR XBP1 act – activators of adaptive arm of unfolded protein response (XBP1); CHO-XBP1 luciferase reporter, IRE1-XBP1 UPR activation, luminescence; percent of tunicamycin response, DMSO as zero; activation, % at 20 µM; 0.33% of 330,000 active;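 active = versus positive control, 20 µM dose yields 30% or more activation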
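Material: CHO-XBP1 cells stably carrying IRE1-XBP1-driven luciferase reporter | Medium: F12 with 10% serum | Compound dosing: 20 µM single concentration, DMSO 1% | Incubation: Overnight seeding at 37 °C, 6 h compound treatment at 37 °C | Detection: Steady-Glo luminescence read | Read-out basis: % activation of reporter signal versus tunicamycin and DMSO controls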
CHOP inh – CHOP inhibition in unfolded protein response. inhibition, % at 10 µM. CHO-K1 CHOP-promoter luciferase, tunicamycin-induced, 15-18 h. 3.8% of 220,000 active;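 active = compounds that reduced the stress-induced luciferase reporter signal by more than about 70% of percent inhibition, limit read from the data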
XBP1 UPR conf – adaptive UPR (XBP1) activation, confirmed. shares compounds with UPR XBP1 act. CHO-XBP1 IRE1-XBP1 luciferase reporter, luminescence. activation, % at 20 µM. 63% of 1,000 active. AID 485299;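 active = reporter signal at least 30% of the positive control's activation in two or more of four replicate wells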
Each line names hits and unclear results; the compound was inactive in the other large screens (follow-up assays come after a bar, where shown).

O=C(CS(=O)c1ccccc1[N+](=O)[O-])Oc1ccc(Br)cc1 (stereo not drawn)	none
Cc1cccc2c1Sc1ccc(Cl)cc1CC2N1CCNCC1 (stereo not drawn)	UPR XBP1 act 31 (no result: CHOP inh) | XBP1 UPR conf 37
O=C1NC(=Nc2ccc(O)cc2)S/C1=C\C=C\c1ccco1	UPR XBP1 act 30.9 | XBP1 UPR conf inactive
COc1ccc(NC(=O)c2ccccc2NC(=O)CSc2ccc(Cl)cc2)cc1	UPR XBP1 act 35 | XBP1 UPR conf inactive
COc1ccc(O)c(C(=O)CC(=O)c2ccncc2)c1	none (no result: VLA-4 inh, UPR CHOP act, UPR XBP1 act, CHOP inh)
Cc1cccc(CSCCNC(=S)Nc2ccccc2)c1	none
Cc1cc(C)n(CCC(=O)N/N=C/c2ccc(O)cc2)n1	none
Cc1nn(-c2ccccc2)c(OC(=O)c2cccs2)c1S(=O)(=O)c1ccc([N+](=O)[O-])cc1	none
CC(C)C(=O)N1CCN(c2ccccc2NC(=O)c2cc([N+](=O)[O-])ccc2N2CCOCC2)CC1	none
Clc1ccc(C2=Nn3c(nnc3-c3cc(-c4ccccc4)n[nH]3)SC2)cc1	UPR XBP1 act 66 | XBP1 UPR conf 51
O=C(CCl)Nc1ccccc1Sc1ccc(Cl)cc1	UPR XBP1 act 45.1 | XBP1 UPR conf inactive
N/C(=N\OC(=O)c1cccc(C(F)(F)F)c1)c1cnccn1	none (no result: CHOP inh)
CCCNC(=O)c1c(N)n(-c2ccc3c(c2)OCO3)c2nc3ccccc3nc12	UPR XBP1 act 43.8, CHOP inh 80.3 | XBP1 UPR conf 29.2
CC(C)N=C(NS(=O)(=O)c1ccccc1)C(Cl)(Cl)Cl	UPR XBP1 act 45 | XBP1 UPR conf 75
O=C(Nc1cccc(-c2cnc3ccccc3n2)c1)c1cccc(NC(=O)c2ccco2)c1	UPR XBP1 act 36 | XBP1 UPR conf inactive
N#CCn1c(Cc2ccccc2)nc2ccccc2c1=O	UPR XBP1 act 32 (no result: CHOP inh) | XBP1 UPR conf inactive
Cn1nc(C(=O)N2CCN(c3ccccn3)CC2)c2ccccc2c1=O	none (no result: CHOP inh)
CCN(Cc1ccccc1)C(=O)CSc1nc(C)cc(=O)[nH]1	none
c1ccc(SSc2ccccc2)cc1	UPR XBP1 act 49 | XBP1 UPR conf inactive
Cc1cc(C)n(-c2nc(NCCCO)c3c4c(sc3n2)CCCC4)n1	UPR XBP1 act 41.2 | XBP1 UPR conf inactive
O=C(CSc1nnc(-c2cccs2)n1-c1ccccc1)c1ccc2c(c1)OCCO2	UPR XBP1 act 61 (no result: CHOP inh) | XBP1 UPR conf inactive
CC(Oc1ccccc1Cl)C(=O)Nc1ccccc1C(=O)N1CCOCC1 (stereo not drawn)	UPR XBP1 act 32 (no result: CHOP inh) | XBP1 UPR conf inactive
CCCCNC(=S)N(CCCN(C)C)Cc1cc2cc3c(cc2[nH]c1=O)OCO3	none (no result: CHOP inh)
COc1ccccc1CCNC(=O)C1CCN(c2nnc(C)c3c(C)n(-c4ccc(C)cc4)nc23)CC1	UPR XBP1 act 114 (no result: CHOP inh) | XBP1 UPR conf 139
O=C(Cc1csc(Nc2nc(=S)[nH]c3ccccc23)n1)NCc1ccccc1Cl	none
Cc1ccc(Nc2nc(-c3cccnc3)nc3ccccc23)cc1	none
COc1ccc(CC(=O)Nc2cccc(-c3ccc4nnc(C)n4n3)c2)cc1OC	none
O=C(NCCOc1ccc(Cl)cc1)c1ccco1	none (no result: CHOP inh)
COc1ccc(-n2c(SC(C)C(=O)Nc3ccc(NC(C)=O)cc3)nc3ccccc3c2=O)cc1OC (stereo not drawn)	none (no result: CHOP inh)
Cc1ccc(Nc2nc(NCCO)c3ccccc3n2)cc1C	UPR XBP1 act 39 (no result: CHOP inh) | XBP1 UPR conf 39
COc1cnc(-c2ccccn2)nc1Oc1ccc(Cl)c2ccccc12	UPR XBP1 act 30.8, CHOP inh 80.7 | XBP1 UPR conf inactive
CCOC(=O)C1=C(C)N=c2s/c(=C3/C(=O)Nc4ccccc43)c(=O)n2C1c1ccc(C)cc1 (stereo not drawn)	UPR XBP1 act 118 | XBP1 UPR conf 69
COc1ccc(-n2cnc(N)c2C(=O)c2cccc([N+](=O)[O-])c2)cc1	none
COc1cc(/C=N/NC(=O)c2sc3nc(C)cc(C)c3c2N)ccc1O	UPR XBP1 act 46.5 | XBP1 UPR conf inactive
O=C(/C=C/c1cccc([N+](=O)[O-])c1)c1ccco1	none (no result: CHOP inh)
C/C(=N\N)c1c(-c2ccccc2)c2cc(C)ccc2[nH]c1=O	none
Cc1ccccc1Nc1nc(N)nc(CN(C)Cc2ccccc2Cl)n1	none
Cc1ccnc2nc(C(=O)OCC(=O)NCc3cccc(Cl)c3)nn12	none (no result: CHOP inh)
O=C(/C=C/c1ccccc1)NC(NC(=S)Nc1cc(Cl)ccc1Cl)C(Cl)(Cl)Cl (stereo not drawn)	none
O=C(O)CC(C(=O)O)c1ccc(OCCCCOc2ccc(C(CC(=O)O)C(=O)O)cc2)cc1 (stereo not drawn)	none (no result: CHOP inh)
COc1cccc(/C=N/Nc2ccc([N+](=O)[O-])cn2)c1O	UPR XBP1 act 65 (no result: CHOP inh) | XBP1 UPR conf 64
CCOc1cc(/C=N/N=C(/N)c2nonc2N)cc(Br)c1OCc1ccc(Cl)cc1	UPR XBP1 act 70 | XBP1 UPR conf 142
O=C1ON=C(c2ccccc2)/C1=C/c1ccc(O)c(O)c1	none (no result: CHOP inh)
COc1ccccc1C(=O)Nc1ccccc1SC(=O)c1ccccc1OC	UPR XBP1 act 34 (no result: CHOP inh) | XBP1 UPR conf inactive
Cc1ccc(CNC(=O)c2ccc3c(=O)n4c(-c5ccc(C)cc5)csc4nc3c2)cc1	UPR XBP1 act 46, CHOP inh 79 | XBP1 UPR conf 120
CC(c1ccccc1)n1c(N2CCN(C)CC2)nc2c1c(=O)[nH]c(=O)n2C (stereo not drawn)	none (no result: CHOP inh)
COc1ccc(OCC(=O)Sc2ccc(C)cc2)cc1	UPR XBP1 act 34.6, CHOP inh 83.4 | XBP1 UPR conf inactive
COc1ccc(-c2cc(C(=O)Nc3cc(OC)cc(C(=O)Nc4cccc(C(F)(F)F)c4)c3)[nH]n2)cc1	UPR XBP1 act 36.6 | XBP1 UPR conf inactive
COc1ccc(Cl)cc1S(=O)(=O)N(C)CC(=O)NCc1ccc2c(c1)OCO2	none (no result: CHOP inh)
C=CCN1C=C2C(=O)C(C)(OC(=O)c3ccc(OC)cc3)C(=O)C(c3ccco3)=C2C=C1CCCC (stereo not drawn)	none
CCCN1CCN(C(=O)CS(=O)(=O)Cc2nc(-c3cccc(OC)c3)oc2C)CC1	none (no result: CHOP inh)
CCOC(=O)c1cc(-c2ccccc2)sc1NC(=O)c1ccc(OC)cc1	UPR XBP1 act 150.8 (no result: B2AR ag) | XBP1 UPR conf 118.0
O=[N+]([O-])c1ccccc1NC(=S)N/N=C/c1ccc(O)c(O)c1	UPR XBP1 act 36.6 | XBP1 UPR conf inactive
Cc1ccc(-c2nn(-c3ccccc3)cc2C(=O)N2CCN(c3ccccn3)CC2)cc1	none
